# COUP-TFII inh: NR2F2 transcriptional activity inhibitors, primary screen, cell-based, luciferase reporter, HEK293T, luminescence; COUP transcription factor 2 (Homo sapiens), P24468; HEK293T NGFI-A luciferase reporter; inhibition, % at 8.6 µM; hit rate 0.7% among 370,000;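 active means inhibition above a per-plate cutoff, mean inhibition of test wells between control levels plus 3 SD, cut at about 38% in these data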;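 further: cells cotransfected with COUP-TFII expression vector driving the NGFI-A reporter; 0% = median of COUP-TF2 test wells and 100% = reporter-only cells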
# Target sequence (P24468 whole entry, looked up): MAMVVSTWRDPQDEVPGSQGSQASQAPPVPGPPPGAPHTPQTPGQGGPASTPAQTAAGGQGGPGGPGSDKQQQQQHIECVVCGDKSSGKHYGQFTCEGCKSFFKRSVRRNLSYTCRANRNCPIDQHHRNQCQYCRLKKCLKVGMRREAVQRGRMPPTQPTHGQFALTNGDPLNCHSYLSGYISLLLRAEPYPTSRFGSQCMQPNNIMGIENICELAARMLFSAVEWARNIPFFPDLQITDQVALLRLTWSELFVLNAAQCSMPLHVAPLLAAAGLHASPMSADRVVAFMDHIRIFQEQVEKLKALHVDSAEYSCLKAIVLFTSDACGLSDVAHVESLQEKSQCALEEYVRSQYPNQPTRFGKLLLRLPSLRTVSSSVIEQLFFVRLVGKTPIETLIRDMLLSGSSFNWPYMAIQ
# NR2E3 ag-1: NR2E3 agonists in two-hybrid cells, primary screen, cell-based, luminescence, CHO-S, Gal4-NCOR/VP16-NR2E3 | luciferase | inhibition of corepressor binding, % at 3.98 µM | hit rate 0.35% among 360,000 | AID 602229, 2012;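 active means inhibition above the mean of all tested compounds plus 3 SD, cut at about 70% in these data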;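 further: 0% = DMSO with NR2E3 transfected cells and 100% = cells lacking NR2E3 construct; higher means lower luciferase signal from less NR2E3 corepressor binding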
# SMARCA2 activ: SMARCA2 (BRM) function activators, primary screen, cell-based, luminescence, high throughput; MG213 cells, MMTV-luciferase reporter, dexamethasone, overnight; activation, % at 9.1 µM; hit rate 1% among 370,000; in the data active means activation above about 7.8%;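 further: 0% = vehicle wells and 100% = reference activator wells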
# NR2E3 ag-2: inhibitors of NR2E3-RetCOR corepressor binding, primary screen, NR2E3 agonist project, biochemical, TR-FRET, GST-NR2E3, biotin-RetCOR; Photoreceptor-specific nuclear receptor (Homo sapiens), Q9Y5X4; 1536-well; inhibition of corepressor binding, % at 4.78 µM; hit rate 0.12% among 320,000;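 active means percent inhibition above the cutoff of mean plus 3 SD of all tested compounds, set per screening campaign, cut at about 20% in these data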;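 further: 0% = DMSO wells and 100% = biotin wells as full block of FRET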
#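 System: GST-tagged NR2E3 plus biotinylated RetCOR corepressor; Buffer or medium: pH 7.5 Tris-based buffer; Probe or stimulus: RetCOR corepressor, biotinylated, 7 nM; Doses: compound at 4.8 µM, single dose; Schedule: 5 h incubation at 4 °C; Technique: time-resolved FRET; Evaluation: percent inhibition of TR-FRET ratio; Replication: one well per compound, singlicate testing.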
# GalR3 antagonist: GalR3 antagonists in HEK293 cells, primary screen, cell-based, fluorescence readout. HEK293 GalR3-CNG cAMP membrane potential fluorescence; galR3 body fused to GalR1 C-terminus. Galanin receptor type 3 (Homo sapiens), O60755. hit rate 0.44% among 360,000. inhibition, % at 3 µM;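 active means inhibition above the screen-wide average plus 3 SD, cut at about 13% in these data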;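 further: forskolin and galanin both at EC90 stimulate the cells; cAMP rise reported by CNG channel membrane potential dye signal; 0% = forskolin plus galanin with DMSO and 100% = forskolin alone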
# Target sequence (O60755 1-299 limits assumed): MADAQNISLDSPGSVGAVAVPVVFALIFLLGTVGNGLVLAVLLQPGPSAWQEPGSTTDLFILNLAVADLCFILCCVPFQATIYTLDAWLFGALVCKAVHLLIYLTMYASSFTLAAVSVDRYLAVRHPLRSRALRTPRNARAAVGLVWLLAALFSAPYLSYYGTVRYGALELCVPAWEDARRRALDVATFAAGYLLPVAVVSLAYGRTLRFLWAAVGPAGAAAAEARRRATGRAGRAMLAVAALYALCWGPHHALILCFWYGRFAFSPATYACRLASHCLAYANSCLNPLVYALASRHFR
# NR2E3 ag confirm: NR2E3 agonist confirmation in cells, cell-based, luminescence, CHO-S two-hybrid; shares compounds with NR2E3 ag-1; CHO-S mammalian two-hybrid NR2E3-NCOR, luciferase luminescence; inhibition, % at 3.98 µM; hit rate 51% among 2,300;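 active means average inhibition above a cutoff equal to the mean inhibition of all tested compounds plus one SD, cut at about 70% in these data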;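 further: 0% = DMSO in NR2E3 cells and 100% = DMSO in cells lacking NR2E3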
# VP16 counter: GAL4-VP16 reporter modulators, confirmation, counter-screen for NR2E3 agonist project, cell-based, luminescence, CHO-S, high throughput. shares compounds with NR2E3 ag-1. CHO-S GAL4-VP16 luciferase reporter. inhibition, % at 3.98 µM. hit rate 29% among 2,300;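 active means mean inhibition above a cutoff equal to the average over all tested compounds plus one standard deviation, cut at about 70% in these data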;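 further: luciferase from a UAS reporter driven by GAL4-VP16 transactivation; 0% = DMSO with VP16-transfected cells and 100% = DMSO with cells lacking VP16; higher means less reporter light so more repression of VP16 activity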
# GalR3 antag conf: GalR3 antagonist hit confirmation, cell-based, fluorescence, triplicate; shares compounds with GalR3 antagonist; HEK293 GalR3 CNG cAMP biosensor, membrane potential fluorescence; galR3 fused to GalR1 carboxy tail; challenged with forskolin and galanin at EC90; inhibition, % at 3 µM; hit rate 59% among 1,600; AID 652245, 2013;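 active means inhibition above the primary screen's cutoff, the mean inhibition of all screened compounds plus 3 SD, cut at about 13% in these data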;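 further: 0% = forskolin plus galanin and 100% = forskolin alone with DMSO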
# HEK-CNG parental: nonspecific cAMP agonists in parental HEK-CNG cells, counter-screen for GalR3 antagonist project, cell-based, fluorescence, high throughput; shares compounds with GalR3 antagonist; HEK293-CNG parental cells, cAMP membrane potential fluorescence; normalised: DMSO wells 0%, forskolin wells 100%; activation, % at 3 µM; hit rate 10% among 1,600; in the data active means activation above about 1.3%
# VP16 Luc counter: Gal4-VP16 luciferase reporter inhibitors, counter-screen for COUP-TFII antagonist project, cell-based, luminescence, HEK293. shares compounds with COUP-TFII inh. inhibition, % at 8.5 µM. hit rate 25% among 2,500; in the data active means inhibition above about 13%
# NR2F2 inh conf: NR2F2 transcriptional activity inhibitors, confirmation, cell-based, luciferase reporter, HEK293, triplicate | shares compounds with COUP-TFII inh | HEK293 NGFI-A luciferase reporter, luminescence | inhibition, % at 8.5 µM | hit rate 45% among 2,500;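 active means mean inhibition over three repeats above a set limit taken from the earlier primary screen, cut at about 38% in these data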;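 further: 100% = cells given the luciferase reporter alone without the COUP-TF2 vector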
# An asterisk follows results filed as active; . = no result given; ! = a repeat was not active. Most compounds without a hit are left out; they make up all but 2.2% or so of the library.
SMILES,COUP-TFII inh,NR2E3 ag-1,SMARCA2 activ,NR2E3 ag-2,GalR3 antagonist,NR2E3 ag confirm,VP16 counter,VP16 Luc counter,NR2F2 inh conf,others
COc1cc(OC)cc(-c2cc3nc(C)c(CCC(=O)O)c(C)n3n2)c1,89*,51,-7,-3,4,57,63,89*,97*,
CC(=O)c1c(C)[nH]c(C(=O)OCC(=O)Nc2ccc(C)cc2[N+](=O)[O-])c1C,28,82*,-8,5,13*,98*,90*,.,.,GalR3 antag conf=107*;HEK-CNG parental=-1
COc1ccc(NC(=O)C2Cc3c(-c4cccc(F)c4)ccnc3O2)cc1OC (centres undefined),52*,73*,-9,.,-8,67,58,1,34,
CCCCCc1c(-c2ccccc2OC)ncn1CCc1ccccc1OC,25,66,-6,.,-7,62,30,.,.,
Cc1cc(Cl)ccc1OC(C)C(=O)OCC(=O)Nc1ccc2[nH]c(=O)[nH]c2c1 (centres undefined),-11,-17,-1,3,-4,.,.,.,.,
COc1ccccc1NS(=O)(=O)c1ccc(NN=C2CCCC2)c([N+](=O)[O-])c1,4,64,-5,1,-4,65,63,.,.,
COC(=O)[C@]12C[C@H](CC(=O)NCC34CC5CC(CC(C5)C3)C4)C(=O)N(Cc3cccc4ccccc34)C1=C[C@H](COCc1ccccc1)O[C@@H]2C,-4,.,-3,.,.,.,.,.,.,
CC(=O)Nc1ccccc1OCC(=O)c1cc(C)n(Cc2cccs2)c1C,73*,90*,-6,0,83*,93*,73*,2,81*,GalR3 antag conf=98*;HEK-CNG parental=0
O=S(=O)(c1ccccc1)N1CCC(O)(CSc2ccc(Cl)cc2)CC1,54*,78*,-5,1,93*,95*,79*,5,37,GalR3 antag conf=108*;HEK-CNG parental=-1
CCOc1ccc(-c2cc(C(=O)OC)c3n(c2=O)CCC3)cc1,-5,.,0,.,.,.,.,.,.,
CC(CCC(=O)NN)C1CCC2C3CCC4CC(O)CCC4(C)C3CCC12C (centres undefined),2,6,2,.,-5,.,.,.,.,
O=C1C(=O)c2cccnc2-c2ncccc21,103*,72*,-15,.,-12,89*,39,97*,112*,
CSc1cccc(NS(=O)(=O)c2ccc3c(c2)CCN3C(C)=O)c1,45*,72*,-3,0,-11,85*,77*,6,48*,
O=C(CSc1ccccc1)Nc1nccs1,-6,-7,0,-2,-5,.,.,.,.,
C#CCN(CC=C)Cc1ccc(OC)cc1OC,-41,.,2,.,.,.,.,.,.,
C[N+]1=C2N[C@@H](c3ccccc3)CC(=O)N2/C(=C\c2ccccc2)[C@@H]1Cc1ccccc1,-14,.,.,.,.,.,.,.,.,
CCCCCN1CCCCC(NC(=O)c2ccc(F)c(F)c2)C1=O (centres undefined),-8,.,-2,.,.,.,.,.,.,
CC1=CC2(C(Cc3ccccc3)N(CC3CC3)C(=NC(=O)c3ccccc3)N2C(=O)OCc2ccccc2)n2c(=O)n(-c3ccccc3)c(=O)n2C1 (centres undefined),-9,.,-2,.,.,.,.,.,.,
N/C(CS(=O)(=O)c1ccccn1)=N\OC(=O)c1ccc(Cl)cc1,-2,-71,0,2,-7,.,.,.,.,
O=C(CSc1nnc(NC(=O)C2CC2)s1)NCc1ccccc1,-8,68,-2,2,-7,-25,-9,.,.,
O=C(CSc1nnc(Cn2nnc3ccccc32)o1)N(Cc1ccc(Cl)cc1)c1ccccc1,72*,81*,-3,5,97*,94*,81*,4,67*,GalR3 antag conf=102*;HEK-CNG parental=0
CNC(=S)/N=C/NOCc1ccc(Cl)cc1Cl,36,58,-6,-2,-6,82*,44,.,.,
O=C(c1cc(COc2cccc(C(F)(F)F)c2)on1)N1CCC(c2ccncc2)CC1,46*,101*,-4,1,-7,98*,80*,-16,36,
CC1CCN(c2nc(/C=C/c3ccccc3)nc3ccccc23)CC1,3,2,-1,-5,-2,.,.,.,.,
CCN(CC)CCNC(CC(=O)Nc1ccc(Cl)cc1Cl)C(=O)O (centres undefined),-7,7,0,-3,3,.,.,.,.,
SMILES,COUP-TFII inh,NR2E3 ag-1,SMARCA2 activ,NR2E3 ag-2,GalR3 antagonist,NR2E3 ag confirm,VP16 counter,VP16 Luc counter,NR2F2 inh conf,others
CCCOc1ccc(Cn2cnc3ccccc32)cc1,38*,56,-7,-4,-5,78*,59,-17,20,
CC(C)(C)C(=O)Nc1ccc(N=Nc2ccccc2)cc1,66*,56,-7,1,-4,26,-23,-9,60*,
COc1ccccc1CNc1ncnc2sccc12,62*,100*,-4,-2,76*,92*,76*,7,53*,GalR3 antag conf=104*;HEK-CNG parental=1
O=C(CSc1nnnn1C1CC1)N1CCN(c2cccc(Cl)c2)CC1,27,-18,-2,.,-3,.,.,.,.,
COc1ccc(CCNc2ncnc3sccc23)cc1OC,74*,90*,-7,-4,73*,98*,90*,10,77*,GalR3 antag conf=129*;HEK-CNG parental=0
CCOC(=O)N1C(=O)C[C@](Sc2ccc(OC)cc2)(C(=O)N(C)C)[C@H]1c1ccc(OC)cc1,8,.,-3,.,.,.,.,.,.,
CN(C)c1ccc(CNc2ncnc3sccc23)cc1,66*,99*,-6,0,0,93*,70,11,52*,
